Experimental data from article PMC9041536 (RSC Advances, 2021).

Columns and labels:
[1] = test system: human colorectal adenocarcinoma (HT-29); test: SRB cytotoxicity assay, HT-29; assay type: cell-based; details: HT-29, 72 h, read-out: Cytotoxicity (IC50) HT-29
[2] = test system: human neuroblastoma (SH-SY5Y); test: SRB cytotoxicity assay, SH-SY5Y; assay type: cell-based; details: for IC50: Homo sapiens, SH-SY5Y, 72 h, read-out: Cytotoxicity (IC50) SH-SY5Y
[3] = test system: human mammary gland adenocarcinoma (MDA-MB-231); test: SRB cytotoxicity assay, MDA-MB-231; assay type: cell-based; details: MDA-MB-231, 72 h, read-out: Cytotoxicity (IC50) MDA-MB-231
[4] = test system: human squamous cell carcinoma (FaDu); test: SRB cytotoxicity assay, FaDu; assay type: cell-based; details: 72 h, read-out: Cytotoxicity (IC50) FaDu
[5] = SRB cytotoxicity assay, normal cell line CL; assay type: cell-based; details: human, CL cells (normal liver hepatic cell line)
[6] = test system: human lung carcinoma (A-549); test: SRB cytotoxicity assay, A-549; assay type: cell-based; details: A549, 72 h, read-out: Cytotoxicity (IC50) A-549
[7] = test system: human intrahepatic cholangiocarcinoma (KKU-M213); test: SRB cytotoxicity assay, KKU-M213; assay type: cell-based; details: KKU-M213, 72 h, read-out: Cytotoxicity (IC50) KKU-M213
[8] = test system: six cancer cell lines, KKU-M213, FaDu, HT-29, MDA-MB-231, A-549, and SH-SY5Y; test: SRB cytotoxicity assay, all tested cancer cell lines; assay type: cell-based, human; details: for Cytotoxicity (in words): under tested concentrations (0.1–50 μM)
Summary of the method: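 Sulforhodamine B assay, slightly modified, with ellipticine as positive control. Compounds were in 10% DMSO and tested over 0.1–50 μM. Cells exposed for 72 h at 37 °C, 5% CO2, humidified. Fixed with 10% TCA, stained with 0.4% SRB, unbound dye washed off with 1% acetic acid, bound dye solubilised in 10 mM Tris base (pH 10.5). A510 read. IC50 is the concentration giving 50% growth inhibition.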

[9] = test system: E. coli (ATCC 25922); test: Agar well diffusion method, E. coli; assay type: cell-based; details: Escherichia coli, ATCC25922, read-out: zone of inhibition E. coli
Summary of the method: (§1)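 Bacteria swabbed onto Mueller–Hinton agar, then 6 mm wells cut with a sterile cork borer. Each well received 20 µL of test compound dissolved in DMSO at 5 mg mL−1. Plates held 30 min in a refrigerator for diffusion, then incubated at 37 °C for 16–20 h. Inhibition zone measured in mm. Negative control: 10% DMSO.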

[10] = test system: P. aeruginosa (ATCC 27853); test: Agar well diffusion method, P. aeruginosa; assay type: cell-based; details: Pseudomonas aeruginosa, ATCC27853, read-out: zone of inhibition P. aeruginosa
Summary of the method: as §1

[11] = test system: S. aureus (ATCC 25923); test: Agar well diffusion method, S. aureus; assay type: cell-based; details: Staphylococcus aureus, ATCC25923, read-out: zone of inhibition S. aureus
Summary of the method: as §1

SMILES | IC50 [1] | IC50 [2] | IC50 [3] | IC50 [4] | IC50 at 72 h [5] | IC50 [6] | IC50 [7] | Selectivity Index (SI) SH-SY5Y ([2]; ratio of IC50 on normal cell (CL) divided by that on cancer cell) | Cytotoxicity (in words) [8] | IC50 ([8]; Homo sapiens, read-out: IC50 on all tested cancer cell lines) | zone of inhibition at 5 µg/mL [9] | zone of inhibition at 5 µg/mL [10] | zone of inhibition at 5 µg/mL [11]
CCCC(=O)Oc1c(C)c(O)c(C(=O)/C=C/c2ccccc2)c(OC)c1C [Compound 2a, 2′-Hydroxy-4′-butyryloxy-6′-methoxy-3′,5′-dimethylchalcone] | 35.8 µM | 27.6 µM | 38.2 µM | 31.2 µM | 32.8 µM | > 50 µM | 30.1 µM |  |  |  |  |  | 
CCCCCC(=O)Oc1c(C)c(O)c(C(=O)/C=C/c2ccccc2)c(OC)c1C [Compound 2b, 2′-Hydroxy-4′-caproyloxy-6′-methoxy-3′,5′-dimethylchalcone] | 26.6 µM | 5.2 µM | 18.1 µM | 18.9 µM | 23.5 µM | 24.8 µM | 21.3 µM | 4.53 |  |  |  |  | 
CCCCCCCC(=O)Oc1c(C)c(O)c(C(=O)/C=C/c2ccccc2)c(OC)c1C [Compound 2c, 2′-Hydroxy-4′-capryloyloxy-6′-methoxy-3′,5′-dimethylchalcone] | 26.6 µM | 18 µM | 25.9 µM | 20.6 µM | 25.2 µM | > 50 µM | 24.4 µM |  |  |  |  |  | 
CCCCCCCCCC(=O)Oc1c(C)c(O)c(C(=O)/C=C/c2ccccc2)c(OC)c1C [Compound 2d, 2′-Hydroxy-4′-caprinoyloxy-6′-methoxy-3′,5′-dimethylchalcone] | > 50 µM | 24.8 µM | 36.7 µM | 34.7 µM | 41.9 µM | > 50 µM | > 50 µM |  |  |  |  |  | 
COc1c(C)c(OC(C)=O)c(C)c(O)c1C(=O)/C=C/c1ccccc1 [Compound 2f, 2′-Hydroxy-4′-acetyloxy-6′-methoxy-3′,5′-dimethylchalcone] | 38.6 µM | 28.6 µM | 40.3 µM | 36.5 µM | 31 µM | > 50 µM | 43 µM |  |  |  |  |  | 
COc1c(C)c(OCc2ccccc2)c(C)c(O)c1C(=O)/C=C/c1ccccc1 [Compound 2h, 2′-Hydroxy-4′-benzyloxy-6′-methoxy-3′,5′-dimethylchalcone] | 27.5 µM | 16.4 µM | 26.9 µM | 14 µM | 22.6 µM | 9.99 µM | 23.2 µM |  |  |  |  |  | 
C=CCOc1c(C)c(O)c(C(=O)/C=C/c2ccccc2)c(OC)c1C [Compound 2i, 2′-Hydroxy-4′-allyloxy-6′-methoxy-3′,5′-dimethylchalcone] | 34.6 µM | 28.2 µM | 39.1 µM | 29 µM | 31.7 µM | 36.7 µM | 31.3 µM |  |  |  |  |  | 
COc1c(C)c(OC(=O)c2ccccc2)c(C)c(O)c1C(=O)/C=C/c1ccccc1 [Compound 2k, 2′-Hydroxy-4′-benzoyloxy-6′-methoxy-3′,5′-dimethylchalcone] | 32.5 µM | 20.2 µM | > 50 µM | 37.9 µM | > 50 µM | 41.3 µM | > 50 µM |  |  |  |  |  | 
COc1c(C)c(OC(=O)c2ccc(C)cc2)c(C)c(O)c1C(=O)/C=C/c1ccccc1 [Compound 2l, 2′-Hydroxy-4′-(p-toluoyloxy)-6′-methoxy-3′,5′-dimethylchalcone] | 26.8 µM | 15.6 µM | 25.1 µM | 22.1 µM | 25.4 µM | 22.4 µM | 28.9 µM |  |  |  |  |  | 
COc1c(C)c(OS(=O)(=O)c2ccc3ccccc3c2)c(C)c(O)c1C(=O)/C=C/c1ccccc1 [Compound 2n, 2′-Hydroxy-4′-(2-naphthalenesulfonyl)oxy-6′-methoxy-3′,5′-dimethylchalcone] | 24.7 µM | 16.4 µM | 39.8 µM | 21.1 µM | 30.4 µM | > 50 µM | 27.8 µM |  |  |  |  |  | 
COc1c(C)c(OC(C)=O)c(C)c(OC(C)=O)c1C(=O)/C=C/c1ccccc1 [Compound 5f, 2′,4′-Diacetyloxy-6′-methoxy-3′,5′-dimethylchalcone] | 36.5 µM | 18.8 µM | 29.8 µM | 33.6 µM | 27.4 µM | 15.4 µM | 28 µM |  | poor cytotoxicity |  |  |  | 
COc1c(C)c(OC)c(C(=O)/C=C/c2ccccc2)c(OC)c1C [Compound 5g, 2′,4′,6′-Trimethoxy-3′,5′-dimethylchalcone] | 21.9 µM | 12.6 µM | 29.8 µM | 19.3 µM | 18.7 µM | 22.7 µM | 23.5 µM |  | moderate cytotoxicity | 12.6 to 29.8 µM |  |  | 
COc1c(C)c(O)c(C)c(O)c1C(=O)/C=C/c1ccccc1 [DMC, 2′,4′-Dihydroxy-6′-methoxy-3′,5′-dimethylchalcone] | 38.6 µM | 13.1 µM | 37.6 µM | 37.6 µM | 15.6 µM | 19.9 µM | 29.4 µM |  |  |  | 8 mm | 8 mm | 9 mm
Cc1c2ccncc2c(C)c2c1[nH]c1ccccc12 [Ellipticine, reference compound] | 2.15 µM | 2.64 µM | 2.8 µM | 2.03 µM | 2.07 µM | 1.14 µM | 2.4 µM |  |  |  |  |  | 
